Tests used:
[1] = test system: FL transporter-1 (Blon_0341–0343); assay type: cell-based, B. infantis JCM 1222^T; conditions: for change in concentration of each HMO in culture supernatant (consumption): MS554 expressing FL transporter-1, growth on 0.5% (w/v) purified HMO mixture
How it was run: (§1)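 The host was B. longum 105-A ΔlnbX ΔgltA carrying pMSK65, which encodes intracellular HMO-degrading exo-glycosidases. It was transformed with the transporter gene cluster or an empty vector. Cultures grew anaerobically at 37°C in MRS-CS with 0.5% (w/v) purified HMO mixture, Lac, 2′-FL, 3-FL, LDFT or LNFP I. OD600 was followed in technical duplicates. Supernatant HMOs were fluorescence-labelled and measured by HPLC against a maltoheptaose internal standard, in technical triplicates; means ± SD.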

[2] = test system: FL transporter-2 (Blon_2202–2204); assay type: cell-based, B. infantis JCM 1222^T; conditions: for change in concentration of each HMO in culture supernatant (consumption): MS554 expressing FL transporter-2, growth on 0.5% (w/v) purified HMO mixture
How it was run: as §1

B. infantis JCM 1222^T = assay type: cell-based; conditions: 0.5% (w/v) sugar
How it was run: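 B. infantis JCM 1222T wild type and FL transporter mutants were grown anaerobically at 37°C in MRS-CS broth (0.34% w/v sodium ascorbate, 0.02% w/v cysteine-HCl). Each broth carried 0.5% (w/v) of Gal, 2′-FL, 3-FL, LDFT, LNFP I or purified HMO mixture. The HMO mixture was purified from pooled breast milk and contained 2% (w/w) Lac impurity. Growth was followed over time in biological duplicates, reported as means ± SD.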

Compound | change in concentration of each HMO in culture supernatant (consumption) [1] | change in concentration of each HMO in culture supernatant (consumption) [2] | growth on sugar as carbon source ([1]; MS554 expressing FL transporter-1, 0.5% (w/v) sugar, OD600) | growth on sugar as carbon source ([2]; MS554 expressing FL transporter-2, 0.5% (w/v) sugar, OD600) | growth of WT and the four mutants of B. infantis (B. infantis JCM 1222^T)
CC(=O)N[C@H]1[C@H](O[C@H]2[C@@H](O)[C@@H](CO)O[C@@H](O[C@H]3[C@H](O)[C@@H](O)C(O)O[C@@H]3CO)[C@@H]2O)O[C@H](CO)[C@@H](O[C@@H]2O[C@H](CO)[C@H](O)[C@H](O)[C@H]2O)[C@@H]1O (mixture of isomers) [LNnT, lacto-N-neotetraose] | invariant | invariant |  |  | 
OC[C@H]1O[C@@H](O[C@H]2[C@H](O)[C@@H](O)C(O)O[C@@H]2CO)[C@H](O)[C@@H](O)[C@H]1O (mixture of isomers) [Lac, lactose] |  |  | indistinguishable from the control strain | indistinguishable from the control strain | 
O=C[C@H](O)[C@@H](O)[C@@H](O)[C@H](O)CO [Gal, galactose] |  |  |  |  | grew at similar rates
CC(=O)N[C@H]1[C@H](O[C@H]2[C@@H](O)[C@@H](CO)O[C@@H](O[C@@H]([C@H](O[C@@H]3O[C@@H](C)[C@@H](O)[C@@H](O)[C@@H]3O)[C@@H](O)C=O)[C@H](O)CO)[C@@H]2O)O[C@H](CO)[C@@H](O[C@@H]2O[C@@H](C)[C@@H](O)[C@@H](O)[C@@H]2O)[C@@H]1O[C@@H]1O[C@H](CO)[C@H](O)[C@H](O)[C@H]1O [LNDFH II] | invariant | invariant |  |  | 
CC(=O)N[C@H]1[C@H](O[C@H]2[C@@H](O)[C@@H](CO)O[C@@H](O[C@H]3[C@H](O)[C@@H](O)C(O)O[C@@H]3CO)[C@@H]2O)O[C@H](CO)[C@@H](O)[C@@H]1O[C@@H]1O[C@H](CO)[C@H](O)[C@H](O)[C@H]1O (some centres unmarked) [LNT, lacto-N-tetraose] | invariant | invariant |  |  | 
lacto-N-difucohexaose (LNDFH) I [LNDFH I] | invariant | invariant |  |  | 

Reference: article PMC6713505 (Science Advances, 2019)
